# Measurements reported in PubChem BioAssay.
# Activity calls are given as the source filed them.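 How the source made its calls, unless noted: active means viability at or below 10% of carrier control in both of two separate runs; inconclusive means viability at or below 10% in only one of the two runs; inactive means the rest.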
# How the values were obtained:
# [1] = Her2 expression decrease, cell viability multiplex – SKBR3 breast tumor cells, AlphaScreen, ATP viability, primary screen (AID 461;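 active means Her2 level under about 52% in both replicate screens, with viability over 70% of control, limit read from the data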;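 on Her2 level: lower value means less Her2 protein in the cells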;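 on viability: percent of carrier control wells set as 100% viability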); conditions: SKBR3 Her2 protein level, 18-24 h, measured here: SKBR3 viability, ATP luminescence, at 10 µM
# [2] = molecular target: Receptor tyrosine-protein kinase erbB-2 (Homo sapiens) (UniProt P04626); experiment: as above; conditions: 18-24 h, at 10 µM, stronger effect = lower value
# Receptor tyrosine-protein kinase erbB-2 (Homo sapiens), sequence (P04626 whole entry, looked up): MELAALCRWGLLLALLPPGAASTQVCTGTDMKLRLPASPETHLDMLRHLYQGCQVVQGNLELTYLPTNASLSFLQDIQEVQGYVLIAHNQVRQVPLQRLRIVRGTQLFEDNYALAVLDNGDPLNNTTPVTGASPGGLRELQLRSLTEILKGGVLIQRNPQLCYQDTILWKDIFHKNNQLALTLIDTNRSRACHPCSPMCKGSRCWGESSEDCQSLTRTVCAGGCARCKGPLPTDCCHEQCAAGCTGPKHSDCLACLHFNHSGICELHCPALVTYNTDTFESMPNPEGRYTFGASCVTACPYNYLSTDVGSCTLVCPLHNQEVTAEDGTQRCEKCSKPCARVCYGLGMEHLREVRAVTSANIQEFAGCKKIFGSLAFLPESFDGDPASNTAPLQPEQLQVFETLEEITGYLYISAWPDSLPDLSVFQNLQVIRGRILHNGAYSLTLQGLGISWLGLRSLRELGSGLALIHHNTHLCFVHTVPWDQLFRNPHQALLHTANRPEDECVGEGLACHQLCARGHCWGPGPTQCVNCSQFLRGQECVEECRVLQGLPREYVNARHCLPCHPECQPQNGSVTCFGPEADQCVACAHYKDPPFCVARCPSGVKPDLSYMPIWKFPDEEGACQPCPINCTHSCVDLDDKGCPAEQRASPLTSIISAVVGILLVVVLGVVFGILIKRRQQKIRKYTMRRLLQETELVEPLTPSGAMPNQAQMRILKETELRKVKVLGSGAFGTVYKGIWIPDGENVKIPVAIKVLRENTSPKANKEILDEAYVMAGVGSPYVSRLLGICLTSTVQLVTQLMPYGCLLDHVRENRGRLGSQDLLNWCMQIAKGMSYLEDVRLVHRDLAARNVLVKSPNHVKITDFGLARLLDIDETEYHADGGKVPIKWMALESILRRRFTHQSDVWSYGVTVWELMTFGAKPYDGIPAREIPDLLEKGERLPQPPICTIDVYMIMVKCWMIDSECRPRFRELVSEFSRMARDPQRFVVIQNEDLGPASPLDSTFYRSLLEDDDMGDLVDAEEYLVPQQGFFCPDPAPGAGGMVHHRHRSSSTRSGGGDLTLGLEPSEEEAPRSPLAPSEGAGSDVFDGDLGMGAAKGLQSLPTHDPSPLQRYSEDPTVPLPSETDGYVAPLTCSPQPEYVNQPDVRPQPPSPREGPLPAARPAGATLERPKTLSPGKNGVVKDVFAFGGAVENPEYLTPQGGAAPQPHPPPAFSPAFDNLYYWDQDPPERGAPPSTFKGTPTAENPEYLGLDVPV
# [3] = reduced viability of SK-BR-3 breast cancer cells – cell-based, 24 h, human, pilot screen (AID 572); conditions: SK-BR-3 viability, CellTiter-Glo luminescence, at 10 µM, stronger effect = lower value;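 further: compound exposure lasted between 18 and 24 h rather than exactly 24 h; 100% = carrier-treated control wells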
# [4] = HUVEC growth inhibition – cell-based, human, primary screen (AID 575;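 active means viability at or below 30% in both replicate assays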;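 further: 100% = median of untreated cell wells with 0.1% DMSO on each plate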); conditions: HUVEC proliferation, CellTiter-Glo luminescence, 72 h; at 10 µM; stronger effect = lower value
# Summary of the method: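 Assay system: primary human umbilical vein endothelial cells / Buffer or medium: endothelial basal medium with 2% FBS plus growth supplements / Compound dosing: one dose, 10 µM final, 0.1% DMSO / Timing: 72 h treatment at 37 °C / Signal: CTG luminescence / Benchmarks: 32 DMSO-only cell-control wells (high), 32 MePR drug-control wells (low) per plate / Plate: collagen-coated 384-well format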
# [5] = H69AR cell proliferation blockers – human, duplicate replicates, primary screen (AID 580;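 active means viability at or under a set limit in both replicates, limit being median viability minus 3 SD, cut at about 48% in these data, passing the limit was not always enough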;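 further: 100% = mean luminescence of untreated wells and 0% = no signal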); conditions: H69AR lung tumor cells viability, ATP luminescence, 72 h; at 10 µM; stronger effect = lower value
# [6] = MRP1 drug-resistance reversers in H69AR cells – cell-based, doxorubicin co-treatment, pilot screen (AID 601;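 active means viability loss from added drug above about 55%, and viability with drug at most 40%, in both replicates, limit read from the data, passing the limit was not always enough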); conditions: CellTiter-Glo, 72 h, at 10 µM; for differential viability (reversal): stronger effect = higher value
# [7] = yeast transport mutant growth inhibition pilot in 384-well plates, post-Golgi transport modulator project (AID 636; in the data active means inhibition above about 31%); conditions: absorbance 615 nm, about 18 h, stronger effect = higher value
# [8] = growth suppression of yeast trafficking mutant, preliminary HTS, modulators of trafficking downstream of Golgi apparatus project, 1536-format plate, OD 615 nm (AID 637; in the data active means inhibition above about 30%); conditions: yeast transport mutant growth, absorbance 615 nm, 18 h; stronger effect = higher value
# [9] = H69AR cells + 2 uM doxorubicin, measured here: viability with 2 uM doxorubicin, stronger effect = lower value
# [10] = H69AR cells, compound alone cytotoxicity
Structure (SMILES),viability [1] [%],Her2 level [2],viability [3],viability [4],viability [5],differential viability (reversal) ([6]; H69AR cells + 2 uM doxorubicin),"viability [6, 9] [%]","viability [6, 10] [%]",inhibition [7],inhibition [8]
Cc1nnc2ccc(N3CCC4(CC3)OCCO4)nn12,101,89.5% (inactive),101% (inactive),100% (inactive),108% (inactive),11.1% (inactive),96.5,108,-6.22% (inactive),-3% (inactive)
Clc1cccc(-c2nn3c(Cn4cnc5ccccc54)nnc3s2)c1,94.5,82.5% (inactive),94.5% (inactive),76.9% (inactive),94.9% (inactive),-1.69% (inactive),96.6,94.9,0.92% (inactive),5.9% (inactive)
COc1ccc(-c2cc(N3CCCC3)n3ncnc3n2)cc1,86,94.5% (inactive),86% (inactive),78.7% (inactive),87.2% (inactive),11.9% (inactive),75.2,87.2,-5.27% (inactive),-2.46% (inactive)
Cc1cc2ncn(S(=O)(=O)c3ccc(S(=O)(=O)N4CCOCC4)cc3)c2cc1C,91.5,91.5% (inactive),91.5% (inactive),102% (inactive),98.3% (inactive),0.945% (inactive),97.3,98.3,-1.47% (inactive),-7.1% (inactive)
CCSc1nnc(-c2ccc(OC)cc2)o1,100,93.5% (inactive),100% (inactive),92.7% (inactive),81.2% (inactive),-10.4% (inactive),91.6,81.2,-0.51% (inactive),-11% (inactive)
CCn1ncc(C2=NOC(C(=O)Nc3ccc4c(c3)OCO4)C2)c1C (stereo not given),95.5,139% (inactive),95.5% (inactive),108% (inactive),94.8% (inactive),0.945% (inactive),93.9,94.8,-3.97% (inactive),-4.92% (inactive)
CN(C)c1cccc(NC(=O)CCc2ccccc2)c1,86,90% (inactive),86% (inactive),89.9% (inactive),94.5% (inactive),-7.99% (inactive),102,94.5,-5.89% (inactive),2.38% (inactive)
O=C(c1cccs1)c1cn(CC(=O)N2CCc3ccccc3C2)c2ccccc12,93,108% (inactive),93% (inactive),86.1% (inactive),86.9% (inactive),7.43% (inactive),79.5,86.9,-6.13% (inactive),1.45% (inactive)
CC12CCC(C(=O)O)(c3nc(C#N)c(C#N)nc31)C2(C)C (stereo not given),106,96.5% (inactive),106% (inactive),115% (inactive),91.6% (inactive),6.8% (inactive),84.8,91.6,-6.27% (inactive),6.07% (inactive)
CC(=O)Nc1ccc(NC(=O)C(C)Oc2ccccc2F)cc1 (stereo not given),102,102% (inactive),102% (inactive),113% (inactive),103% (inactive),18.8% (inactive),84,103,-5.97% (inactive),-2.22% (inactive)
Cc1cc(=O)[nH]c(SCC(=O)NCc2ccco2)n1,95,106% (inactive),95% (inactive),88.6% (inactive),94.6% (inactive),-5.85% (inactive),100,94.6,-5.48% (inactive),-2.38% (inactive)
CCOC(=O)N1CCN(C(=O)CN(C)S(=O)(=O)c2ccc(OC)c(OC)c2)CC1,100,94.5% (inactive),100% (inactive),104% (inactive),91.5% (inactive),3.21% (inactive),88.3,91.5,-6.84% (inactive),1.97% (inactive)
CC(=O)c1c(OCC(=O)O)ccc2c(C)cc(=O)oc12,136,104% (inactive),136% (inactive),101% (inactive),91.8% (inactive),3.1% (inactive),88.7,91.8,-5.66% (inactive),6.07% (inactive)
CCN(CC)CCOC(=O)c1cccc(OC)c1,115,105% (inactive),115% (inactive),96.9% (inactive),90.2% (inactive),-4.21% (inactive),94.4,90.2,-5.07% (inactive),-2.79% (inactive)
COc1ccc(NC(=O)c2oc3ccc(S(=O)(=O)N4CCC5(CC4)OCCO5)cc3c2C)cc1,87.5,90.5% (inactive),87.5% (inactive),39.4% (inactive),37.5% (active),-5.32% (inactive),42.8,37.5,1.17% (inactive),-14.8% (inactive)
CC1CCc2cc(F)cc3c(O)c(C(=O)Nc4cnccn4)c(=O)n1c23 (stereo not given),97.5,82.5% (inactive),97.5% (inactive),99.9% (inactive),92.8% (inactive),-1.42% (inactive),94.2,92.8,-0.92% (inactive),4.52% (inactive)

Structure (SMILES),viability [1] [%],Her2 level [2],viability [3],viability [4],viability [5],differential viability (reversal) ([6]; H69AR cells + 2 uM doxorubicin),"viability [6, 9] [%]","viability [6, 10] [%]",inhibition [7],inhibition [8]
CC1=C(C(=O)NCc2ccccn2)C2(CCC(C)CC2)OC1=O (stereo not given),94.5,99% (inactive),94.5% (inactive),103% (inactive),89.4% (inactive),-0.25% (inactive),89.7,89.4,-5.47% (inactive),-1.97% (inactive)
O=C(O)C1CCCN1c1ncnc2c1oc1ccccc12 (stereo not given),101,92% (inactive),101% (inactive),81% (inactive),92.3% (inactive),-7.12% (inactive),99.4,92.3,-0.4% (inactive),-7.1% (inactive)
COc1ccc(CC(=O)Nc2ccc(OC)c(NC(=O)c3ccco3)c2)cc1,91,106% (inactive),91% (inactive),85.8% (inactive),81.9% (inactive),-9.55% (inactive),91.5,81.9,4% (inactive),-2.38% (inactive)
OC1(c2cccc(C(F)(F)F)c2)CCNCC1,110,91% (inactive),110% (inactive),96.5% (inactive),90.8% (inactive),4.62% (inactive),86.2,90.8,-8.53% (inactive),-3.02% (inactive)
Cc1ccccc1-c1nc(CS(=O)(=O)CC(=O)NCc2ccccc2)c(C)o1,93.5,100% (inactive),93.5% (inactive),87.8% (inactive),96.5% (inactive),6.09% (inactive),90.4,96.5,-7.07% (inactive),-2.3% (inactive)
Cc1sc2nc(SCC(=O)Nc3c(C)n(C)n(-c4ccccc4)c3=O)n(C)c(=O)c2c1C,102,95.5% (inactive),102% (inactive),95.4% (inactive),97.3% (inactive),1.12% (inactive),96.2,97.3,0% (inactive),1.15% (inactive)
NS(=O)(=O)c1ccc(NC(=O)N[C@@H](Cc2ccccc2)C(=O)O)cc1,82.5,95.5% (inactive),82.5% (inactive),95.6% (inactive),97.6% (inactive),5% (inactive),92.6,97.6,-3.73% (inactive),4.52% (inactive)
COc1ccc(-n2nc(C(=O)NCC(=O)NCC3CCCO3)c3ccccc3c2=O)cc1 (stereo not given),120,86.5% (inactive),120% (inactive),103% (inactive),85.5% (inactive),-6.73% (inactive),92.2,85.5,-0.78% (inactive),1.15% (inactive)
CC(C)COC(=O)C(C#N)c1nc2ccccc2nc1N1CCN(Cc2ccccc2)CC1 (stereo not given),76,85.5% (inactive),76% (inactive),64.7% (inactive),74.7% (inactive),-5.91% (inactive),80.6,74.7,-4.53% (inactive),14.3% (inactive)
Cc1cc(C)c2cc(CN(CC3CCCO3)C(=O)NC3CCCCC3)c(=O)[nH]c2c1 (stereo not given),78.5,89.5% (inactive),78.5% (inactive),92% (inactive),73.4% (inactive),-2.42% (inactive),75.8,73.4,-0.13% (inactive),15.8% (inactive)
Cc1ccc(C)c(-n2c(Cc3cc(=O)[nH]c(=O)[nH]3)nnc2SCC(=O)NCc2ccco2)c1,131,142% (inactive),131% (inactive),100% (inactive),102% (inactive),13.3% (inactive),89,102,-6% (inactive),-5% (inactive)
O=C(CN(Cc1cccs1)C(=O)CNS(=O)(=O)c1ccccc1)NCc1ccco1,98,96.5% (inactive),98% (inactive),101% (inactive),101% (inactive),12.7% (inactive),88,101,0.13% (inactive),-3.33% (inactive)
CN(CC(O)COCc1cccs1)C1CCCCC1 (stereo not given),93.5,90% (inactive),93.5% (inactive),93.2% (inactive),106% (inactive),10.9% (inactive),95.4,106,-3.47% (inactive),5.57% (inactive)
CC1(C)Cc2c(sc3c2c(=N)n(Cc2ccco2)c(=O)n3Cc2ccccc2)CO1,98.5,88.5% (inactive),98.5% (inactive),90.1% (inactive),71.9% (inactive),28.9% (inactive),43,71.9,-1.82% (inactive),-1.27% (inactive)
COc1ccc(Cl)cc1NC(=O)COc1cccc(-n2cnnn2)c1,110,80% (inactive),110% (inactive),98.5% (inactive),86.4% (inactive),4.85% (inactive),81.5,86.4,-5.87% (inactive),1.61% (inactive)
